Measurements pooled from the literature.
Lines come from different studies, so protocols differ.

Nc1ccc(/C=C/C(=O)NCc2cc3cc(-c4ccc(C(=O)N5CCC(F)(F)CC5)cc4)cc(-c4ccc(F)cc4)c3o2)cn1 — half-life (rat, plasma; intravenous, 1 mg/kg): 5.61 h
C/C(=N\c1ccc(O)cc1)c1cc2ccccc2n1C — concentration (male Sprague-Dawley rat, plasma; intravenous, 5 mg/kg, 5 min, single dose): 0.173 µg/mL
O=C(C=Cc1ccccc1)Nc1cc(-c2ccnc(N3CCC(O)CC3)c2)ccn1 — half-life (female Sprague-Dawley rat, plasma; intravenous, 5 mg/kg): 0.47 h
O=C1CC[C@H](N2Cc3cc(N4CCN(CC5CCN(c6ccc([C@@H]7c8ccc(O)cc8CC[C@@H]7c7ccccc7)cc6)CC5)CC4)ccc3C2=O)C(=O)N1 — half-life (female Sprague-Dawley rat, plasma; oral, 20 mg/kg, fasted): 5.24 h
COc1cccc2c1C(=O)c1c(O)c3c(c(O)c1C2=O)C[C@@](O)(C(=O)CO)C[C@@H]3O[C@H]1C[C@H](N)[C@H](O)[C@H](C)O1 — viability (K562; cell growth or viability, MTT; 100 µg/mL): 23.9%
CC1=C(C(=O)OC(C)C)C(c2cccc(O)c2)NC(=O)N1 (stereo not shown) — viability (MCF-10A; cell growth or viability, MTT; 50 µM, 96 h): 87%
O=C(c1ccc(OCCN2CCCCC2)cc1)c1c(-c2ccc(O)cc2)sc2cc(O)ccc12 — inhibition (Broad substrate specificity ATP-binding cassette transporter ABCG2 (ABCG2, Homo sapiens, UniProt Q9UNQ0); transporter uptake, inhibitor; Sf9; 10 µM, pH 7, cell membranes): ~50%
COc1cc(C2NC(=O)NC(C)=C2C(=O)OC(C)C)ccc1OCc1ccccc1 (stereo not shown) — viability (MCF-10A; cell growth or viability, MTT; 50 µM, 96 h): 91%
CC1(CN)CCN(c2cnc3c(Sc4ccncc4Cl)n[nH]c3n2)CC1 — half-life (male Sprague-Dawley rat, plasma; oral, 10 mg/kg): 2.47 h
COc1cc(C2NC(=O)NC(C)=C2C(=O)OC(C)C)cc(OC)c1OC (stereo not shown) — viability (MCF-10A; cell growth or viability, MTT; 50 µM, 96 h): 92%
CC(=Nc1ccc(N=Cc2cnccn2)cc1)N(C)C — half-life (male Sprague-Dawley rat, plasma; intravenous, 20 mg/kg): 1.53 h
CC1=C(C(=O)OC(C)C)C(c2cccc(O)c2)NC(=S)N1 (stereo not shown) — viability (MCF-10A; cell growth or viability, MTT; 50 µM, 96 h): 93%
N#C[C@@]12C[C@@H]1[C@@H](n1cnc3c(N[C@@H](C4CCC4)C4CC4)nc(I)nc31)[C@H](O)[C@@H]2O — half-life (male Wistar rat, plasma; oral, 1 mg/kg): 2.2 h
